Source: ChEMBL document CHEMBL1667787, “Synthesis and in vitro cytotoxicity evaluation of some fluorinated hexahydropyrimidine derivatives” (Bioorg Med Chem Lett, 2011)

Experiment: Cytotoxicity against human COLO320 cells after 72 hrs by Alamar Blue assay
Type: functional, cell-based
Conditions: COLO 320, 72 h
In short: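 COLO 320 HSR cells (ATCC) kept in RPMI 1640 with 10% FBS, bicarbonate, pyruvate, Hepes and antibiotics at 37 °C, 5% CO2. Seeded 1 × 10^4 cells/well, attached 24 h, then exposed 72 h to compound or DMSO vehicle. AlamarBlue added 1:10, incubated overnight at 37 °C, fluorescence read at 560 nm excitation/590 nm emission. Triplicates, means; IC50 by linear regression.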

Row | Structure (SMILES) | IC50
1 | CCOC(=O)C1=C(C(F)(F)F)NC(SCC(=O)c2ccc(C(F)(F)F)cc2)NC1c1ccc2c(c1)OCO2 (stereo unspecified) | 8.1 µM
2 | CCOC(=O)[C@@H]1[C@@H](c2ccc3c(c2)OCO3)NC(=S)N[C@@]1(O)C(F)(F)F | 75 µM
3 | O=C(c1cccs1)[C@@H]1[C@@H](c2ccc3c(c2)OCO3)NC(=S)N[C@@]1(O)C(F)(F)F | 62.5 µM
4 | O=C(c1cccs1)[C@@H]1[C@@H](c2cccc(O)c2)NC(=S)N[C@@]1(O)C(F)(F)F | 72 µM
5 | COc1ccc([C@H]2NC(=S)N[C@@](O)(C(F)(F)F)[C@@H]2C(=O)c2ccco2)cc1 | 11.5 µM
6 | O=C(c1ccco1)[C@@H]1[C@@H](c2ccccc2)NC(=S)N[C@@]1(O)C(F)(F)F | 63 µM
7 | COc1ccc([C@H]2NC(=S)N[C@@](O)(C(F)(F)F)[C@@H]2C(=O)c2cccs2)cc1 | 75 µM
8 | CCOC(=O)[C@@H]1[C@@H](c2ccccc2Br)NC(=S)N[C@@]1(O)C(F)(F)F | 73 µM
9 | O=C(c1ccc2ccccc2c1)[C@@H]1[C@@H](c2ccc3c(c2)OCO3)NC(=S)N[C@@]1(O)C(F)(F)F | 9.9 µM
10 | O=C(c1ccco1)[C@@H]1[C@@H](c2cccc(O)c2)NC(=S)N[C@@]1(O)C(F)(F)F | > 100 µM
11 | O=C(c1ccco1)[C@@H]1[C@@H](c2ccc3c(c2)OCO3)NC(=S)N[C@@]1(O)C(F)(F)F | 67 µM
12 | CCOC(=O)[C@@H]1[C@@H](c2ccc(F)cc2)NC(=S)N[C@@]1(O)C(F)(F)F | 75 µM
13 | COC(=O)[C@@H]1[C@@H](c2cccc(O)c2)NC(=S)N[C@@]1(O)C(F)(F)F | > 100 µM
14 | CCOC(=O)[C@@H]1[C@@H](c2cccc(O)c2)NC(=S)N[C@@]1(O)C(F)(F)F | > 100 µM
15 | CCOC(=O)[C@@H]1[C@@H](c2cccc(C#N)c2)NC(=S)N[C@@]1(O)C(F)(F)F | > 100 µM
16 | CCOC(=O)C1=C(C(F)(F)F)NC(=S)NC1c1ccc2c(c1)OCO2 (stereo unspecified) | 12.2 µM
